Series [1] has as its target Glutamate receptor ionotropic, NMDA 2B (Rattus norvegicus) (UniProt Q00960). Briefly: Displacement of [3H]ifenprodil from rat brain membrane NR2B receptor relative to ifenprodil.
In series [2] the target is Glutamate receptor ionotropic, NMDA 2B (Rattus norvegicus, UniProt Q00960). Briefly: Displacement of [3H]ifenprodil from rat brain membrane NR2B receptor. For orientation: Loss of bound radioactivity is the signal in a displacement assay; it reports binding, not function.
Series [3] has as its target T1, Glutamate NMDA receptor; GRIN1/GRIN2A (Homo sapiens, UniProt Q05586+Q12879). Briefly: Activity at NR1/NR2A receptor expressed in xenopus oocytes assessed as Inhibition of L-glutamate and glycine-induced current response at 100 uM. To be noted: Oocyte. The class given is cell-based.
In series [4] the target is T2, Glutamate NMDA receptor; GRIN1/GRIN2B (Homo sapiens, UniProt Q05586+Q13224). The series is described as follows: Inhibition of N-terminal domain truncated NR1/NR2B receptor expressed in xenopus oocytes assessed as effect on L-glutamate and glycine-induced current response upto 100 uM. The class given is cell-based. To be noted: Oocyte.
The target of series [5] is T2, Glutamate NMDA receptor; GRIN1/GRIN2B. Briefly: Inhibition of NR1/NR2B receptor expressed in xenopus oocytes assessed as effect on L-glutamate and glycine-induced current response relative to ifenprodil. It is filed as cell-based. To be noted: Oocyte. The essentials: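 Two-electrode voltage clamp on Xenopus oocytes expressing wild-type NR1/NR2B. Currents evoked by saturating L-glutamate plus glycine, 100 µM each; compound applied during the NMDA response and change in current size measured.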

Series [6] concerns the target T1, Glutamate NMDA receptor; GRIN1/GRIN2A. The series is described as follows: Activity at NR1/NR2A receptor expressed in xenopus oocytes assessed as effect on L-glutamate and glycine-induced current response. It is filed as cell-based, Oocyte.
A short description of series [7]: Stability in frogs Ringer buffer by HPLC. It is filed as physicochemical. To be noted: frog's Ringer buffer.
Series [8] is described as follows: Stability in frogs Ringer buffer in presence of N-acetyl cysteine methyl ester by HPLC. It is filed as physicochemical. To be noted: frog's Ringer buffer with N-acetyl cysteine methyl ester. The essentials: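 Half-life in frog's Ringer buffer, pH 7.4, followed by HPLC peak-area decrease over time in presence of excess N-acetyl cysteine methyl ester; NACME and compound levels varied per run (mM range); reactivity also expressed in relative terms.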

Series [9] concerns the target T2, Glutamate NMDA receptor; GRIN1/GRIN2B. The series is described as follows: Inhibition of NR1/NR2B receptor expressed in xenopus oocytes assessed as effect on L-glutamate and glycine-induced current response. It is filed as cell-based, Oocyte. A digest of the protocol: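 Two-electrode voltage clamp on Xenopus oocytes expressing wild-type NR1/NR2B receptors. NMDA currents were evoked with saturating L-glutamate plus glycine. The compound was applied during an ongoing NMDA response, and the change in current amplitude it induced was measured.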

The target is the same in series [10]. Briefly: Inhibition of NR1/NR2B receptor expressed in xenopus oocytes assessed as effect on L-glutamate and glycine-induced current response at 10 uM. To be noted: Oocyte. It is filed as cell-based.
For series [11] the target is unchanged. The series is described as follows: Inhibition of N-terminal domain truncated NR1/NR2B receptor expressed in xenopus oocytes assessed as effect on L-glutamate and glycine-induced current response. It is filed as cell-based, Oocyte.
For series [12], the target named is T1, Glutamate NMDA receptor; GRIN1/GRIN2A. The series is described as follows: Inhibition of NR1/NR2A receptor expressed in xenopus oocytes assessed as effect on L-glutamate and glycine-induced current response. The class given is cell-based, Oocyte.

Calls of active or inactive are those of the source. No cut-off for these calls is given here. Bounds are passed on as bounds.

Sequence of Glutamate receptor ionotropic, NMDA 2B (Q00960 whole entry): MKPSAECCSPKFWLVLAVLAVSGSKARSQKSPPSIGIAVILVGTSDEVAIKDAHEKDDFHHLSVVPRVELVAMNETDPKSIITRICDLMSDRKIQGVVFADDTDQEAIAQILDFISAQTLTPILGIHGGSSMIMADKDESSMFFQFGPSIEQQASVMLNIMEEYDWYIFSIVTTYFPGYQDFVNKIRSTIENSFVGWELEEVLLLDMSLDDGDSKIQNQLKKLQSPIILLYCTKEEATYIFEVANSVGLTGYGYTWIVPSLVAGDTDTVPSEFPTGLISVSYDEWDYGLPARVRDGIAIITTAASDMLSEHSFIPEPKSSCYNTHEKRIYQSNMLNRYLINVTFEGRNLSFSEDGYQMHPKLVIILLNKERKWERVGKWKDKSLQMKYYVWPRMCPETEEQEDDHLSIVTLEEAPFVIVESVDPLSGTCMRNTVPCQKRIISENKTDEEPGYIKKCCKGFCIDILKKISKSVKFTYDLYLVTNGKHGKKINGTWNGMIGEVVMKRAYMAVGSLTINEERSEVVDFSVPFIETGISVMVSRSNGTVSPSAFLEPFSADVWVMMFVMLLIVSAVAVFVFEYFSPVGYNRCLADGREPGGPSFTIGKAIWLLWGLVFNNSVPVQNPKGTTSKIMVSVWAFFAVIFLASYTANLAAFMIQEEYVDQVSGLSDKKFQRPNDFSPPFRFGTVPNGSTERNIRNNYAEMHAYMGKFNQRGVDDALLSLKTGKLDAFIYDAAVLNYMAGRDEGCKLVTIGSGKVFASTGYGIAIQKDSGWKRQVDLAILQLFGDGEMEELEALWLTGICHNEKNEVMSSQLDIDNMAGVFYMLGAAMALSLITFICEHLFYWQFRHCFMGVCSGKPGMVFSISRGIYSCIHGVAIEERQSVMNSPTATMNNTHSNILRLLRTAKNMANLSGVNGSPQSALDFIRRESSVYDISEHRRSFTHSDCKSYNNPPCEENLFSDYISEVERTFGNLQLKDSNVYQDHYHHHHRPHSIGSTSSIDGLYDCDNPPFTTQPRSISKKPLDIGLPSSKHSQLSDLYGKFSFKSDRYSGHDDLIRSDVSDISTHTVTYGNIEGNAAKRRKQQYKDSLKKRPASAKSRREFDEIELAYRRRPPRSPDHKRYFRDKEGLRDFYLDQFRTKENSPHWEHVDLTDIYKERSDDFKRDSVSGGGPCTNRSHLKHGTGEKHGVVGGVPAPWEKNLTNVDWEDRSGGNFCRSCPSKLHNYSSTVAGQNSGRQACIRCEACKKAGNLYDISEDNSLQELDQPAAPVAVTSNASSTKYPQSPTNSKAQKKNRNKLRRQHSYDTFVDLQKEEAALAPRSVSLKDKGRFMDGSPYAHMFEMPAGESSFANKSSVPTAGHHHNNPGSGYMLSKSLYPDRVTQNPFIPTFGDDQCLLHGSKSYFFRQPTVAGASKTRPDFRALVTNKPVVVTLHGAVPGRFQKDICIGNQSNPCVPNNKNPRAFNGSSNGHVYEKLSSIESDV
Sequence of Glutamate receptor ionotropic, NMDA 2B (Rattus norvegicus) (Q00960 27-1482 limits assumed): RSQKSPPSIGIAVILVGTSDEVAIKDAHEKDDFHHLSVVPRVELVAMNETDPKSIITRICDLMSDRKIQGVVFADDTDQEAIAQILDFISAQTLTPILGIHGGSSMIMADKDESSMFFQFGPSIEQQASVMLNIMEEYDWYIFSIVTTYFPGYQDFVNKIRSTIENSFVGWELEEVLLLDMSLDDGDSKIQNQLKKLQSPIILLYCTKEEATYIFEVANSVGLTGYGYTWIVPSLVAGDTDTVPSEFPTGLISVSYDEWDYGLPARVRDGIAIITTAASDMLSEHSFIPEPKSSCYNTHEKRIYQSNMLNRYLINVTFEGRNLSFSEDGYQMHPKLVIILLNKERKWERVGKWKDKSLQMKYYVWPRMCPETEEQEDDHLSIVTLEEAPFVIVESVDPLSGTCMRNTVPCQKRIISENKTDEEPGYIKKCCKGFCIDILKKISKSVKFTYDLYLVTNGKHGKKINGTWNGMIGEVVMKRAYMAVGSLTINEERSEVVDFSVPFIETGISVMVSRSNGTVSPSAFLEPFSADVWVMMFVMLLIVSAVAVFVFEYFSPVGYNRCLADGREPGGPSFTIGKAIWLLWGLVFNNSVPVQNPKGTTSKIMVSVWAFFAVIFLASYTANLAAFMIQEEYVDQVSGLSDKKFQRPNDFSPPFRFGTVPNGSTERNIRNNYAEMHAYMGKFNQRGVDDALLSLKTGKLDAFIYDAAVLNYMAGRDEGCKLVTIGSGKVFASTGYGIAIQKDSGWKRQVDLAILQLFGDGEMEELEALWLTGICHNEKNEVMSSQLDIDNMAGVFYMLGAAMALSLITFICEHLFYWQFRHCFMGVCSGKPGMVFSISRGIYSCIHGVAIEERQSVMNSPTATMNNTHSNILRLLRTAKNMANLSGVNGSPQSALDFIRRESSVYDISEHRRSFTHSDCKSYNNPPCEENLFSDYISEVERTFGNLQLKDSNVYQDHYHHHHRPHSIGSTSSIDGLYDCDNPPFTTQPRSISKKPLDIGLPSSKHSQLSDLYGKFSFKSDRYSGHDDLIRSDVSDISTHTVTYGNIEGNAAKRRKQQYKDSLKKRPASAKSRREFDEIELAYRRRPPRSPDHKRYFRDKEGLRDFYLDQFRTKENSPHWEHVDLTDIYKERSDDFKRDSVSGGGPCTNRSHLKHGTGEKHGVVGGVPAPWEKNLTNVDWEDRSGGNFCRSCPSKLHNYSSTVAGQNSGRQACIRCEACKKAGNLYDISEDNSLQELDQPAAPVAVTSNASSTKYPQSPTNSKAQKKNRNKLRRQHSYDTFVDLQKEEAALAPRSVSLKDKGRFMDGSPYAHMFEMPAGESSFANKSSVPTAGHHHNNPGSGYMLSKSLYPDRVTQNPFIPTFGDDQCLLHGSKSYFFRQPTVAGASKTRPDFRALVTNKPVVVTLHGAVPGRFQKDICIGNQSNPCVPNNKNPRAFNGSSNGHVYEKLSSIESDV

For orientation: Ki means the equilibrium dissociation constant of an inhibitor or competing ligand from its target. Consider `O=C(CN1CCC(Cc2ccc([N+](=O)[O-])cc2)CC1)c1ccc(O)cc1`, for which the Ratio in series [1] amounted to 18. In addition, the inhibition constant Ki in series [2] is 200 nM.
What is called inhibition is how much of the control response was suppressed. Usually EC50 stands for the concentration needed to bring the measured effect to its halfway point. The half-life is the time in which the quantity being followed falls by half. In general, IC50 refers to the concentration that gives 50% inhibition. For `C=C(CN1CCC(Cc2ccccc2)CC1)C(=O)c1ccc(OC)cc1`, in [3], the inhibition came to 11%. Also, the result in series [4] was inactive. The Ratio IC50 in [5] was 640. In addition, in series [1], the Ratio was found to be 48. For the same compound, the 50% effective concentration (EC50) in [6] is greater than 100000 nM. In addition, the half-life was 5 h in [7] and 0.117 h in [8]. In addition, the Ki in series [2] came out at 527 nM. Also, in series [9], the IC50 is 70000 nM.
As to `CC(C(O)c1ccc(N)cc1)N1CCC(Cc2ccccc2)CC1` (racemic; erythro) [listing 1 of 2 here], the Ratio in series [1] amounted to 8.8.
Consider `CC(C(=O)c1ccc(N=C=S)cc1)N1CCC(Cc2ccccc2)CC1` (stereo not given), for which the Ratio in [1] is 62. The figures for the half-life in series [7] and in [8] were 20 h and 0.054 h, respectively. The Ki in series [2] was 679 nM. Also, the inhibition in series [10] was 8%.
Regarding `CC(C(=O)c1ccc(N)cc1)N1CCC(Cc2ccccc2)CC1` (stereo not given), in [1], the Ratio amounted to 1. The affinity in series [2], expressed as Ki, was 58 nM.
For the compound `CC(C(O)c1ccc(N)cc1)N1CCC(Cc2ccccc2)CC1` (racemic; erythro) [listing 2 of 2 here], the Ki in [2] turned out to be 97 nM.
With `CC(C(O)c1ccc(N)cc1)N1CCC(Cc2ccccc2)CC1` (racemic; threo) [listing 1 of 2 here], the Ratio in series [1] amounted to 27.
Consider `CC(=O)Nc1ccc(C(=O)C(C)N2CCC(Cc3ccccc3)CC2)cc1` (stereo not given), for which, in [1], the Ratio came to 10. In series [2], this compound had a Ki of 107 nM.
On to `C=C(CN1CCC(Cc2ccccc2)CC1)C(=O)c1ccc([N+](=O)[O-])cc1`, for which the Ratio in series [1] turned out to be 23. Further, the values for the half-life in series [7] and in series [8] were 5 h and 1.03 h, respectively. In addition, in [2], the Ki stood at 248 nM.
With `CC(C(=O)c1ccc(NC(=O)CCl)cc1)N1CCC(Cc2ccccc2)CC1` (stereo not given), in series [3], the inhibition is 25%. The Ratio IC50 in [5] was 130. In series [1], the Ratio came to 45. The EC50 in [6] was greater than 100000 nM. Also, the results for the half-life in [7] and in series [8] were greater than 24 h and 1.9 h, respectively. In [2], this compound returned a Ki of 493 nM. Further, the IC50 in [11] was 230000 nM; in series [9], 14000 nM.
Regarding `O=C(CN1CCC(Cc2ccccc2)CC1)c1ccc(O)cc1`, the Ratio in series [1] was found to be 13. Also, in series [2], the affinity corresponds to a Ki of 141 nM.
For the compound `O=C(CN1CCC(Cc2ccc(N=C=S)cc2)CC1)c1ccc(O)cc1`, the IC50 was found to be 16000 nM in [12], 570000 nM in series [11] and 16000 nM in series [9]. Besides, in [5], the Ratio IC50 is 145. For the same compound, the Ratio in series [1] was 22. For the same compound, the EC50 in [6] was greater than 100000 nM. For the same compound, the half-life in [7] was greater than 24 h; in [8], 0.383 h. The Ki in series [2] was 245 nM.
`CC(C(O)c1ccc(N)cc1)N1CCC(Cc2ccccc2)CC1` (racemic; threo) [listing 2 of 2 here] came in with a Ki in series [2] of 300 nM.
With `Oc1ccc(C(O)CN2CCC(Cc3ccccc3)CC2)cc1` (stereo not given), the Ratio in [1] was determined as 16. For the same compound, the Ki in series [2] was 62 nM.
